# The source made the active and inactive calls. No cut-off for these calls is given here.
# Columns and labels:
# [1] = target: T1, Acid ceramidase (Homo sapiens) (UniProt Q13510); experiment: Activity of human recombinant acid ceramidase expressed in baculovirus infected Sf9 cells assessed as hydrolysis at 20 uM after 150 mins by TLC-based fluorescence imaging; design: scale not given: the % may be the effect or the level left
# T1 sequence (whole entry): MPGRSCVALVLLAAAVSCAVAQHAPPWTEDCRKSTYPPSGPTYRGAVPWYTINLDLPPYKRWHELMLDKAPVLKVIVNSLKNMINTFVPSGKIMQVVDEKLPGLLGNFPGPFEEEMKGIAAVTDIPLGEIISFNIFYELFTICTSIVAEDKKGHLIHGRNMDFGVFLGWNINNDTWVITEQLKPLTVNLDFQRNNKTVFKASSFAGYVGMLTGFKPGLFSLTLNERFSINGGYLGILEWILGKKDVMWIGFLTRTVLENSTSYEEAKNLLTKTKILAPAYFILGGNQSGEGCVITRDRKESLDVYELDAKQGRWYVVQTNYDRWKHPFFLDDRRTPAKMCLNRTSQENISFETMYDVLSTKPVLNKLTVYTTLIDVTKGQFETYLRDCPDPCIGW
# Method in brief: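 Micellar assay with insect-cell-expressed human aCDase in 200 mM sodium acetate pH 4.5, 200 mM NaCl, 0.1% Triton X-100. Substrate at 20 µM final, 150 min at 37 °C. Quenched with chloroform/methanol 2:1, organic layer separated on silica TLC. Spots imaged at ex 550/em 600 nm (Nile Red) or ex 430/em 550 nm (NBD). Percent cleavage taken from cleaved/(cleaved+uncleaved) fluorescence; mean ± SD, n=3.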
# [2] = target: T1, Acid ceramidase (Homo sapiens); experiment: Activity of human recombinant acid ceramidase expressed in baculovirus infected Sf9 cells assessed as hydrolysis at 80 uM after 150 mins by TLC-based fluorescence imaging in presence of B-13
# Method in brief: (§1)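 Inhibition runs used 30 µg/mL aCDase with inhibitor at 50 µM, in pH 4.5 sodium acetate buffer with 200 mM NaCl and 0.1% Triton X-100. Substrate set per compound at 80, 55 or 160 µM; DMSO <5%. Incubated 150 min at 37 °C, then extracted and run on TLC with fluorescence imaging. Activity expressed relative to an inhibitor-free control; mean ± SD of three experiments, with significance by p value.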
# [3] = target: Neutral ceramidase (Homo sapiens) (UniProt Q9NR71); experiment: Activity of human recombinant neutral ceramidase assessed as hydrolysis at 20 uM after 60 mins by TLC-based fluorescence imaging; design: scale not given: the % may be the effect or the level left
# Method in brief: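 Recombinant human nCDase at 20 ng/mL final, with substrate at 20 µM final, in 200 mM sodium acetate pH 7.0, 200 mM NaCl, 0.1% Triton X-100. Incubated 60 min at 37 °C. Stopped with chloroform/methanol 2:1 and centrifuged 2 min at 10,000 rpm; organic layer run on TLC. Percent hydrolysis from imaged fluorescence of product versus substrate; mean ± SD, n=3.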
# Tachypleus tridentatus = experiment: Activity of japanese horseshoe crab acid ceramidase after 30 mins by TLC-based fluorescence imaging
# [4] = target: T1, Acid ceramidase (Homo sapiens); experiment: Activity of human recombinant acid ceramidase expressed in baculovirus infected Sf9 cells assessed as hydrolysis at 80 uM after 150 mins by TLC-based fluorescence imaging in presence of DP-24a; method in brief: as §1
# [5] = target: T1, Acid ceramidase (Homo sapiens); experiment: Activity of human recombinant acid ceramidase expressed in baculovirus infected Sf9 cells assessed as hydrolysis at 55 uM after 150 mins by TLC-based fluorescence imaging in presence of B-13; method in brief: as §1
# [6] = target: T1, Acid ceramidase (Homo sapiens); experiment: Activity of human recombinant acid ceramidase expressed in baculovirus infected Sf9 cells assessed as hydrolysis at 55 uM after 150 mins by TLC-based fluorescence imaging in presence of DP-24a; method in brief: as §1
# [7] = target: T1, Acid ceramidase (Homo sapiens); experiment: Activity of human recombinant acid ceramidase expressed in baculovirus infected Sf9 cells assessed as hydrolysis at 160 uM after 150 mins by TLC-based fluorescence imaging in presence of DP-24a; method in brief: as §1
# [8] = target: T1, Acid ceramidase (Homo sapiens); experiment: Activity of human recombinant acid ceramidase expressed in baculovirus infected Sf9 cells assessed as hydrolysis at 160 uM after 150 mins by TLC-based fluorescence imaging in presence of B-13; method in brief: as §1
# Chain of Neutral ceramidase (Homo sapiens) (Q9NR71 whole entry): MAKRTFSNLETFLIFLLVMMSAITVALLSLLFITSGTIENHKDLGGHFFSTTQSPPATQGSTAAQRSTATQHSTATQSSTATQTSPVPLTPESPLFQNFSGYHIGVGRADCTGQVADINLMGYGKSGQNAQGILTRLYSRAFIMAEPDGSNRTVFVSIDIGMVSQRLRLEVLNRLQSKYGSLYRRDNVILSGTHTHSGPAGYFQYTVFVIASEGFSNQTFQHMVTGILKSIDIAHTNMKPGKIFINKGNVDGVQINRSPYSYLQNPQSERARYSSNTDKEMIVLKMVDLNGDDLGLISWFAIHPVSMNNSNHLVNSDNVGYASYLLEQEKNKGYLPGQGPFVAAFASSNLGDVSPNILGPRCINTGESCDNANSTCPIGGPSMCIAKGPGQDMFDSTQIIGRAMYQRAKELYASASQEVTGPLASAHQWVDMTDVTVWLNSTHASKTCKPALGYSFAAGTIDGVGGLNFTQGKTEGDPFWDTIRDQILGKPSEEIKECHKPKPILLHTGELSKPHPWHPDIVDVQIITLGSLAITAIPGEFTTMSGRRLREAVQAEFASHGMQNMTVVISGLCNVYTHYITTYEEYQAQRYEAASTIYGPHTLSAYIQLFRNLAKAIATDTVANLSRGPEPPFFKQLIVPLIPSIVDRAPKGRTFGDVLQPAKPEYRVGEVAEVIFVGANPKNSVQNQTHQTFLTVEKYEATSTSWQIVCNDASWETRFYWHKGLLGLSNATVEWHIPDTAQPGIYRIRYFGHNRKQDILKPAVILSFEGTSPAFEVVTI
SMILES,Activity [1] [%],Activity [2],Activity [3] [%],Km (Tachypleus tridentatus) [µM],Vmax (Tachypleus tridentatus) [pmol/min],Activity [4],Activity [5],Activity [6],Activity [7],Activity [8]
CCCCCCCCCCCCC/C=C/[C@@H](O)[C@H](CO)NC(=O)CCCCCCCCCCCNc1ccc([N+](=O)[O-])c2nonc12,9.9,inactive,9.9,59,0.8,inactive,–,–,–,–
CCCCCCCCCCCCC/C=C/[C@@H](O)[C@H](CO)NC(=O)CCCCCCCCCCCOc1ccc2c(=O)cc3oc4cc(N(CC)CC)ccc4nc-3c2c1,6.1,inactive,3.3,–,–,inactive,–,–,–,–
CCCCCCCCCCCCCCCC(=O)N[C@@H](CO)[C@H](O)/C=C/CCCCCCCCCOc1ccc2c(=O)cc3oc4cc(N(CC)CC)ccc4nc-3c2c1,6.3,–,3.9,–,–,–,inactive,inactive,–,–
CCCCCCCCCCCCCCCC(=O)N[C@@H](CO)[C@H](O)/C=C/CCCCCCCCCNc1ccc([N+](=O)[O-])c2nonc12,5.6,–,6.2,–,–,–,–,–,inactive,inactive

# From ChEMBL document CHEMBL2146367, “Novel fluorescent ceramide derivatives for probing ceramidase substrate specificity” (Bioorg Med Chem, 2012)
